From ChEMBL document CHEMBL3414478, “Activity of 2-aryl-2-(3-indolyl)acetohydroxamates against drug-resistant cancer cells” (J Med Chem, 2015)
Calls of active or inactive are those of the source. No cut-off for these calls is given here.

What was measured:
HeLa = assay: Antiproliferative activity against human HeLa cells assessed as reduction in cell viability after 48 hrs by MTT assay; format: functional, cell-based
Outline: (§1)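 MTT assay. HeLa and U87 cells were grown in DMEM + 10% FBS, and MCF-7 cells in RPMI + 10% FBS. Cells were seeded at 4 × 10³/well, grown 24 h, then exposed to 0.001–100 μM for 48 h. 0.1% DMSO was the negative control and 1 μM PAO the positive control. Quadruplicate wells, ≥2 repeats.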

MCF7 = assay: Antiproliferative activity against human MCF7 cells assessed as reduction in cell viability after 48 hrs by MTT assay; format: functional, cell-based; conditions: MCF7, 48 h; outline: as §1
NHDF = assay: Cytotoxicity against human NHDF cells assessed as cell growth after 48 hrs by MTT assay; format: cell-based
Outline: (§2)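 Normal fibroblasts (NHDF, NHLF) were grown in FGM-2 medium at 37 °C, 5% CO2, seeded at 4 × 10³/well and grown 24 h. Controls were 0.1% DMSO and 1 μM PAO. Quadruplicate wells, repeated at least twice.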

[1] = Cytotoxicity against human NHLF cells assessed as cell growth after 48 hrs by MTT assay; format: cell-based; outline: as §2
[2] = Antiproliferative activity against human GBM 031810 cells assessed as reduction in cell viability after 48 hrs by MTT assay; format: functional; conditions: GBM 031810, 48 h
Outline: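 Patient-derived glioblastoma neurosphere culture GBM 031810, kept in Neurobasal medium with B27, Glutamax, FGF-2 (20 ng/ml), EGF (20 ng/ml) and heparin; growth factors renewed twice weekly. GI50 is the average ± SD of three determinations.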

U-87MG ATCC [3] = assay: Antiproliferative activity against human U87 cells assessed as reduction in cell viability up to 100 uM after 48 hrs by MTT assay; format: functional, cell-based
Outline: (§3)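 Cells (U87 in DMEM, A549 in RPMI with 10% heat-inactivated FBS) were seeded at 4 × 10³/well, grown 24 h, then exposed to 0.001–100 μM compound (DMSO stocks) for 48 h at 37 °C, 5% CO₂. Quadruplicates, repeated at least twice; 0.1% DMSO negative control, 1 μM PAO positive control.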

A549 = assay: Antiproliferative activity against human A549 cells assessed as reduction in cell viability up to 100 uM after 48 hrs by MTT assay; format: functional, cell-based; outline: as §3
[4] = Antiproliferative activity against human U373 cells assessed as global growth ratio measured as cell growth at 25 uM after 24 hrs by Quantitative videomicroscopy relative to untreated control; format: functional, U-373MG ATCC; conditions: in the assay text read “after 72 hrs” for “after 24 hrs”
Outline: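 U373 cells were grown in RPMI + 10% heat-inactivated FBS and followed by computer-assisted phase-contrast videomicroscopy with 25 μM compound. The global growth ratio is the mean cell count per image at 24, 48 or 72 h divided by the count at 0 h, then normalised to the same ratio in the untreated control.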

U-87MG ATCC [5] = assay: Redifferentiation of human U87 cells assessed as nonmalignant state resembling reactive astrocyte/phenotype at 7 uM after 3 days; format: functional, cell-based; conditions: in the assay text read “33 days” for “3 days”
Outline: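 U87 cells were plated at 5 × 10⁴/well in DMEM/10% FBS. Next day they were re-fed and dosed at final concentrations between 15 and 5 μM, with medium not replaced afterwards. Morphology was followed for several weeks (33-day treatment shown at 7 μM) against untreated cells.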

[6] = Antiproliferative activity against human U87 cells assessed as reduction in cell viability after 48 hrs by MTT assay; format: functional, U-87MG ATCC; conditions: U-87 MG; outline: as §1

SMILES	IC50 (HeLa) [µM]	IC50 (MCF7) [µM]	further results
O=C(NO)C(c1ccccc1)c1c(-c2ccccc2)[nH]c2ccccc12 (centres undefined)	23	31	–
NC(=O)C(c1ccccc1)c1c(-c2ccc3ccccc3c2)[nH]c2ccccc12 (centres undefined)	9.3	11.6	–
O=C(NO)C(c1ccccc1Cl)c1c(-c2ccc3ccccc3c2)[nH]c2ccccc12 (centres undefined)	31	4.9	–
N#CC(c1ccccc1)c1c(-c2ccc3ccccc3c2)[nH]c2ccccc12 (centres undefined)	17.4	20.6	–
Cc1ccc(C(C(=O)NO)c2c(-c3ccc4ccccc4c3)[nH]c3ccccc23)cc1C (centres undefined)	2.7	2.5	–
CCCCn1c(-c2ccc3ccccc3c2)c(C(C(=O)NO)c2ccccc2)c2ccccc21 (centres undefined)	5.6	7.8	–
CCCCn1c(-c2ccc3ccccc3c2)c(C(C(=O)NO)c2ccc(C(C)C)cc2)c2ccccc21 (centres undefined)	6.6	7.7	–
O=C(NO)C(c1ccccc1Br)c1c(-c2ccc3ccccc3c2)[nH]c2ccccc12 (centres undefined)	13	2.7	–
O=C(NO)C(c1ccc(F)cc1)c1c(-c2ccc3ccccc3c2)[nH]c2ccccc12 (centres undefined)	18.2	6.3	–
O=C(NO)C(c1cccc(F)c1)c1c(-c2ccc3ccccc3c2)[nH]c2ccccc12 (centres undefined)	32.9	20.4	–
CN(C)c1ccc(C(C(=O)NO)c2c(-c3ccc4ccccc4c3)[nH]c3ccccc23)cc1 (centres undefined)	0.6	1.1	Activity (NHDF): Non-toxic; Activity [1]: Non-toxic; GI50 [2]: 5.6 µM
O=C(NO)C(c1ccc(OC(F)(F)F)cc1)c1c(-c2ccc3ccccc3c2)[nH]c2ccccc12 (centres undefined)	27.4	10.2	–
CCC(C)n1c(-c2ccc3ccccc3c2)c(C(C(=O)NO)c2ccccc2)c2ccccc21 (centres undefined)	9.8	9.3	–
Cc1ccc(C(C(=O)NO)c2c(-c3ccc4ccccc4c3)[nH]c3ccccc23)cc1 (centres undefined)	6.3	4.9	–
O=C(NO)C(c1ccccc1)c1c(-c2ccccc2[N+](=O)[O-])[nH]c2ccccc12 (centres undefined)	> 50	> 50	–
O=C(NO)C(c1ccccc1)c1c(-c2ccc3ccccc3c2)n(Cc2ccccc2)c2ccccc12 (centres undefined)	5.4	5.5	–
Cn1c(-c2ccc3ccccc3c2)c(C(C(=O)NO)c2ccccc2Br)c2ccccc21 (centres undefined)	24	11.2	–
CC(=O)O[C@H]1C(=O)[C@@]2(C)[C@H]([C@H](OC(=O)c3ccccc3)[C@]3(O)C[C@H](OC(=O)[C@H](O)[C@@H](NC(=O)c4ccccc4)c4ccccc4)C(C)=C1C3(C)C)[C@]1(OC(C)=O)CO[C@@H]1C[C@@H]2O	–	–	Activity (U-87MG ATCC [3]): inactive; Activity (A549): inactive

SMILES	IC50 (HeLa) [µM]	IC50 (MCF7) [µM]	further results
COc1cc([C@@H]2c3cc4c(cc3[C@H](O)[C@H]3COC(=O)[C@H]23)OCO4)cc(OC)c1OC	–	–	Activity (U-87MG ATCC [3]): inactive; Activity (A549): inactive
CCOc1ccc(C(C(=O)NO)c2c(-c3ccc4ccccc4c3)[nH]c3ccccc23)cc1 (centres undefined)	17.3	8.5	–
Cn1nnc2c(C(N)=O)ncn2c1=O [TEMOZOLOMIDE]	–	–	GI50 [2]: > 1000 µM
O=C(NO)C(c1ccccc1)c1c(-c2cccc3ccccc23)[nH]c2ccccc12 (centres undefined)	25.7	32	–
Cc1ccc2[nH]c(-c3ccc4ccccc4c3)c(C(C(=O)NO)c3ccccc3)c2c1 (centres undefined)	> 50	> 50	–
Cn1c(-c2ccc3ccccc3c2)c(C(C(=O)NO)c2ccccc2)c2ccccc21 (centres undefined)	19.7	10	–
O=C(NO)C(c1ccc(Cl)c(Cl)c1)c1c(-c2ccc3ccccc3c2)[nH]c2ccccc12 (centres undefined)	31.7	12.2	–
O=C(NO)C(c1ccccc1)c1c(-c2ccc3ccccc3c2)[nH]c2ccccc12 (centres undefined)	3.6	3.4	Activity [4]: 30%; Activity (NHDF): Non-toxic; Activity [1]: Non-toxic; Activity (U-87MG ATCC [5]): Active; GI50 [2]: 0.8 µM
Cc1cccc(C(C(=O)NO)c2c(-c3ccc4ccccc4c3)[nH]c3ccccc23)c1 (centres undefined)	6.9	7.4	–
Cc1[nH]c2ccccc2c1C(C(=O)NO)c1ccccc1 (centres undefined)	> 50	> 50	–
COc1ccc(-c2[nH]c3ccccc3c2C(C(=O)NO)c2ccccc2)cc1 (centres undefined)	> 50	> 50	–
Cn1c(-c2ccc3ccccc3c2)c(C(C(=O)NO)c2cccc(F)c2)c2ccccc21 (centres undefined)	36.8	25.7	–
CC(C)c1ccc(C(C(=O)NO)c2c(-c3ccc4ccccc4c3)[nH]c3ccccc23)cc1 (centres undefined)	0.68	1.4	GI50 [2]: 3.4 µM; GI50 [6]: 5 µM
CCN(CC)c1ccc(C(C(=O)NO)c2c(-c3ccc4ccccc4c3)[nH]c3ccccc23)cc1 (centres undefined)	4.1	7.9	–
O=C(NO)C(c1ccc([N+](=O)[O-])cc1)c1c(-c2ccccc2)[nH]c2ccccc12 (centres undefined)	> 50	> 50	–
COc1ccc2[nH]c(-c3ccc4ccccc4c3)c(C(C(=O)NO)c3ccccc3)c2c1 (centres undefined)	> 50	> 50	–
COc1ccc(C(C(=O)NO)c2c(-c3ccc4ccccc4c3)[nH]c3ccccc23)cc1OC (centres undefined)	26.9	2.4	–
